STEP block = blocks human striatal-enriched tyrosine phosphatase | P54829 | recombinant STEP, OMFP fluorogenic substrate, fluorescence | inhibition, % at 20 µM | 360,000 tested, 0.25% active;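 active = inhibition at 20 µM, scaled per plate between control wells, above about 37%, limit read from the data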;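 also: 0% = DMSO with enzyme and substrate and 100% = substrate only without enzyme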
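Test system: STEP tyrosine phosphatase / Reagent: OMFP at 25 µM / Doses: 20 µM, 1% DMSO / Read-out: percent inhibition scaled to no-enzyme and uninhibited-enzyme controls, plate-pattern corrected / Detection: FITC-channel fluorescence of OMFP product / Medium: Bis-Tris buffer pH 6.0, 2.5 mM DTT, 0.005% Tween 20 / Schedule: 20 min at room temperature, dark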
Scp1 inh = inhibitors of human Scp-1 phosphatase. Q9GZU7. 340,000 tested, 0.88% active. inhibition, % at 20 µM. AID 493091. Recombinant Scp1, phosphopeptide, malachite green phosphate absorbance;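 active = inhibition above about 50% at 20 µM, limit read from the data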;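 also: plate controls were DMSO wells with enzyme for no effect and wells lacking enzyme for full effect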
Target sequence (Q9GZU7 76-261 limits assumed): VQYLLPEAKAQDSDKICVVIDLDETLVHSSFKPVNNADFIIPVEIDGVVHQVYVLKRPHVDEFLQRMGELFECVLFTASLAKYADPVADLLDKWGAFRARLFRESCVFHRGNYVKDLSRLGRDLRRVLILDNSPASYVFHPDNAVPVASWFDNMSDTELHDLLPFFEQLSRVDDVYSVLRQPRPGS
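Test system – truncated SCP-1 phosphatase (76-261aa) · Reagent – Phosphorylated 17-residue peptide substrate · Incubation – 45 min room-temperature reaction, 5 min colour, 30 min stabiliser · Detection – colorimetric phosphate reagent with accelerator and stabiliser, absorbance at 630 nm · Measure – % inhibition at 20 µM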
LMPTP block = blocks human LMPTP phosphatase; inhibition, % at 20 µM; AID 651560; 360,000 tested, 0.22% active; recombinant LMPTP-A, OMFP fluorogenic substrate, fluorescence intensity; P24666;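 active = compounds that cut the enzyme signal by at least half of the control window in the single-dose screen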;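 also: plate controls were DMSO wells with enzyme plus substrate for no effect and substrate without enzyme for full effect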
Target sequence (P24666 whole entry, looked up): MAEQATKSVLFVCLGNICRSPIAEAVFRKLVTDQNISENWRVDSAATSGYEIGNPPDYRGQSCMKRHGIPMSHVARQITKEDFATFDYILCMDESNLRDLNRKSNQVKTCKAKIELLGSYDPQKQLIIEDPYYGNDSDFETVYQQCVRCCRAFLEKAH
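Test system: LMPTP-A phosphatase enzyme; input: 0.625 nM LMPTP-A final; reagent: OMFP substrate, 400 µM final; compound dosing: 20 µM single dose, 3% DMSO; incubation: 50 min dark incubation at room temperature; measured by: endpoint fluorescence intensity from OMFP dephosphorylation; measure: % inhibition relative to no-enzyme and uninhibited control wells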
SUMO1 PPI mod = alters human SUMO1 binding to SIM partners. P63165. 360,000 tested, 0.33% active. SUMO1 binding to a labelled peptide, TR-FRET, 1 h. inhibition, % at 20 µM; in the data active = inhibition above about 37%
Target sequence (P63165 whole entry, looked up): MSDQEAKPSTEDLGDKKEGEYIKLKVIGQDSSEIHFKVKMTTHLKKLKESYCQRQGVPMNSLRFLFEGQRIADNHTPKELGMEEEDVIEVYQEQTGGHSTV
Pemphigus Ab inh = inhibitors of pemphigus antibody binding to human desmoglein-3; P32926; DSG3-coupled beads, scFv-anti-DSG3-GFP binding, flow cytometry; active compounds read low; binding (percent of control), % at 10 µM; 310,000 tested, 0.48% active; AID 588358;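 active = binding more than 3 SD below its plate's average and above zero; inconclusive = below that plate limit but binding exactly zero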;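 also: hits lower antibody fragment binding to DSG3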
* marks the source's active call; other numbers are inactive results; ? = inconclusive; · = no result shown. The list is not random: actives were taken first. Their share in the collection is about 1.7%.

SMILES	STEP block	Scp1 inh	LMPTP block	SUMO1 PPI mod	Pemphigus Ab inh
CCCN(C(=O)c1cccs1)c1nnc(-c2ccncc2)s1	-2	-7	1	-6	78*
CC1CCN(C(=O)CSc2nnc(-c3ccccc3F)o2)CC1	2	-4	-1	54*	100
C/C(=N\NC(=O)c1ccc([N+](=O)[O-])c(C)c1)c1ccccc1Cl	-4	-5	-1	-12	98
O=c1cc(CN2CCN(Cc3ccccc3)CC2)c2ccc(O)c(O)c2o1	4	29	55*	-9	?
COc1ccc(-c2noc3c2-c2nc(-c4ccccc4Cl)sc2CC3)cc1	2	-17	2	-1	102
S=C(NCCCN1CCOCC1)NC1CCCC1	0	-7	-6	2	84
CC(C)C[C@@H](CNCC(=O)[C@H](CC(C)C)NC(=O)c1[nH]cnc1C(=O)N[C@H](CN)CC(C)C)NC(=O)c1nc[nH]c1C(=O)N[C@@H](Cc1ccccc1)C(=O)O	-4	-14	-7	3	94
CCOC(=O)COc1cc(OCC(=O)OCC)c2c3c(c(=O)oc2c1)CCCC3	4	-15	3	5	99
COc1ccc2nc(C)cc(SCC(=O)N/N=C/c3ccc(O)c(O)c3)c2c1	2	-3	57*	12	96
Cc1oc(-c2ccc(Cl)cc2)nc1CS(=O)CC(=O)NC1CCCC1 (stereo not given)	-1	-6	0	-5	100
Cc1cc(NC(=O)CSc2nc3[nH]c(=O)cc(O)c3s2)ccc1Br	3	4	1	7	96
COc1ccc(-c2nn(-c3ccccc3)cc2/C=C2/SC(=S)N(Cc3ccco3)C2=O)c(C)c1	-2	-7	0	1	87*
O=C1C=C(Nc2ccccc2O)c2ccccc2C1=O	5	-5	5	10	94
O=C(COC(=O)/C=C/c1cccc(F)c1)Nc1ccc(Cl)cn1	2	-1	-1	-5	101
COc1ccc(CC(=O)Nc2ccc(S(=O)(=O)N3CCCCC3)cc2)cc1OC	2	-2	0	28	99
O=C1c2ccccc2C(=O)N1CCc1csc(NNc2nc(CCN3C(=O)c4ccccc4C3=O)cs2)n1	-1	8	7	11	76*
O=S1(=O)N=C(N2CCCc3ccccc32)c2ccccc21	-2	6	-1	2	110
CC(=O)Cc1nsc(NC(=O)c2ccc(-c3ccc(Cl)cc3Cl)o2)n1	-2	-9	2	-8	93
CC(=O)Nc1ccc(-c2nc3cc(Cl)ccc3o2)cc1	4	62*	19	13	119
O=C(NCCN1CCCC1=O)C1CCC(=O)N(CCc2cccc(F)c2)C1 (stereo not given)	2	-7	0	44*	98
O=C(N/N=C/c1ccc([N+](=O)[O-])cc1)c1[nH]ncc1Br	-3	7	6	-17	59*
c1ccc(-c2nc(NCCCN3CCOCC3)c3ccccc3n2)cc1	-1	0	51*	3	106
COc1ccc(C2=CC3=C(Br)C(=O)C(C)(OC(=O)c4cccs4)C(=O)C3=CO2)cc1 (stereo not given)	2	9	0	44*	93
CNc1nc(NC)c2cn[nH]c2n1	-2	-8	63*	-2	112
CCC(=O)Nc1ccc2nc3c(=O)[nH]c(=S)[nH]c3nc2c1	6	67*	6	-3	86
SMILES	STEP block	Scp1 inh	LMPTP block	SUMO1 PPI mod	Pemphigus Ab inh
NC(=S)n1[nH]c(-c2ccc([N+](=O)[O-])cc2)c(N=Nc2ccc(Cl)cc2)c1=O	4	3	29	87*	85
O=C(/C=C/c1ccc(Br)cc1)NC(=S)Nc1ccc(S(=O)(=O)Nc2nccs2)cc1	-3	-3	16	94*	90
O=C(COC(=O)/C=C/c1cccc(F)c1)Nc1ncccn1	0	38	-1	3	83*
CCOc1ccc2nc(NC(=O)CSc3nc4c(c(=O)n(C)c(=O)n4C)n3C(C)C)sc2c1	12	-11	0	8	103
O=c1oc2ccccc2cc1-c1ccccc1	-2	-5	-1	-16	83
O=C(NCc1ccccc1)c1ccccc1	-2	-4	-1	-7	101
O=C(O)c1cnn(-c2ccccc2)c1-c1ccncc1	2	37	-1	4	105

High-throughput results: PubChem, several laboratories
